Calls of active or inactive are those of the source.

Test [1] concerns SGBS. The experiment in a line: Upregulation of PLIN1 gene expression in human preadipocyte derived from Simpson-Golabi-Behmel syndrome (SGBS) patient at 25 uM measured for 12 days by qRT-PCR analysis. The format is functional, cell-based. A digest of the protocol: (§1)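 SGBS cells were differentiated with serum-free induction medium containing 25 μM test agent, 2 μM rosiglitazone or 0.1% DMSO from day 0. IBMX and dexamethasone were removed on day 4 and medium was renewed on day 8. RNA was taken on days 0, 4, 8 and 12 for qPCR, normalized to TBP and to day 0. At least three biological replicates in duplicate, two-way ANOVA with Bonferroni.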
A general note: Real-time PCR tracks product formation cycle by cycle.

The subject of test [2] is SGBS. The experiment in a line: Upregulation of ADIPOQ gene expression in human preadipocyte derived from Simpson-Golabi-Behmel syndrome (SGBS) patient at 25 uM measured for 12 days by qRT-PCR analysis. The format is functional, cell-based. A digest of the protocol: as §1
In test [3] the test system is SGBS. The experiment in a line: Upregulation of ANGPTL4 gene expression in human preadipocyte derived from Simpson-Golabi-Behmel syndrome (SGBS) patient at 25 uM measured for 12 days by qRT-PCR analysis. It is filed as functional, cell-based. Summed up:
as §1

The target of test [4] is T1, Peroxisome proliferator-activated receptor alpha (Mus musculus) (UniProt P23204).
T1 sequence (whole entry): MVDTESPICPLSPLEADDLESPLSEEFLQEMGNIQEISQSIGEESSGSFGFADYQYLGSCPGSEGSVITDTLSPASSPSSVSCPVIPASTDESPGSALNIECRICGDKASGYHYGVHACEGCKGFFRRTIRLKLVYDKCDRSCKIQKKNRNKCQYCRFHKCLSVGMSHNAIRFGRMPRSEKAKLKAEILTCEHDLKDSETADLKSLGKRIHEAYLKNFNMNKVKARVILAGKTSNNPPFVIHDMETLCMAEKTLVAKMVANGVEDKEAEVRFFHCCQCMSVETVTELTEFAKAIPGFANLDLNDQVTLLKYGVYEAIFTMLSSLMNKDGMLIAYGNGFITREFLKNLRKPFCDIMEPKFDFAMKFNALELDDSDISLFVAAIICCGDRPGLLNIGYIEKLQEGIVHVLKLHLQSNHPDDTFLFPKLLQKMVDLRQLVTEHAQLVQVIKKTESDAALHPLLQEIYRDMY
The test can be described thus: Agonist activity at PPARalpha in C57BL/6N mouse primary hepatocytes assessed as SCD1 mRNA expression at 50 uM measured after 18 hrs by qRT-PCR analysis. The format is cell-based. A digest of the protocol: (§2)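 Treatment for 18 h at 50 μM (or 1 μM for the 1 μM agents), DMSO vehicle. Harvested for qPCR. mRNA normalized to TBP by the comparative threshold method, expressed relative to DMSO control. Two biological replicates run in duplicate, mean ± SEM. Primary hepatocytes came from male C57BL/6N mice aged 7–8 weeks, isolated by portal-vein perfusion and digestion, seeded on collagen I and used on day 2. HuH-7 cells were kept in DMEM with 10% FBS and ITS.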

The target in test [5] is T1, Peroxisome proliferator-activated receptor alpha (Mus musculus). The test can be described thus: Agonist activity at PPARalpha in C57BL/6N mouse primary hepatocytes assessed as PPARA mRNA expression at 50 uM measured after 18 hrs by qRT-PCR analysis. The format is cell-based. Summed up:
as §2

The subject of test [6] is SGBS. The experiment in a line: Upregulation of CEBPA gene expression in human preadipocyte derived from Simpson-Golabi-Behmel syndrome (SGBS) patient at 25 uM measured for 12 days by qRT-PCR analysis. The format is functional, cell-based. Summed up:
as §1

Test [7] deals with T2, Peroxisome proliferator-activated receptor alpha (Homo sapiens) (UniProt Q07869).
T2 sequence (whole entry): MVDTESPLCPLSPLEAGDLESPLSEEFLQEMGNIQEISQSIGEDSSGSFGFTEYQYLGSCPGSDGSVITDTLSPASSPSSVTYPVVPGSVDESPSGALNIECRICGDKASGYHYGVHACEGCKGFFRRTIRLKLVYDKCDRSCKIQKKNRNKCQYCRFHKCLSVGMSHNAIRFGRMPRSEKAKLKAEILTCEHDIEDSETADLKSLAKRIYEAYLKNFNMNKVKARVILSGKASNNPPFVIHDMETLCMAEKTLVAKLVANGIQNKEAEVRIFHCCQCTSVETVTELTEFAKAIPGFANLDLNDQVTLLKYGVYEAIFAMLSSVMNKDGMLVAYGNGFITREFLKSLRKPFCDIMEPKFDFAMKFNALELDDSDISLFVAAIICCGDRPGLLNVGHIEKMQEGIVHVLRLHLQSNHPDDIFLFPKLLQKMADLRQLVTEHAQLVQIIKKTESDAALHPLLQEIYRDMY
The experiment in a line: Agonist activity at PPARalpha in human Huh7 cells assessed as PPARA mRNA expression at 50 uM measured after 18 hrs by qRT-PCR analysis. It is filed as cell-based. Summed up: as §2

Test [8] deals with SGBS. The test can be described thus: Induction of adipocyte differentiation in human preadipocyte derived from Simpson-Golabi-Behmel syndrome (SGBS) patient assessed as lipid accumulation at 25 uM measured for 12 days by Oil red O staining based microscopic analysis. The format is functional, cell-based. Summed up: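 Differentiation of SGBS preadipocytes was started in serum-free medium with transferrin, insulin, T3, hydrocortisol, IBMX and dexamethasone, plus 25 μM test agent, 2 μM rosiglitazone or 0.1% DMSO. On day 4 medium was switched to lack IBMX and dexamethasone, and it was renewed on day 8. Cells were fixed with 4% PFA and stained with 0.3% Oil Red O on days 0, 4, 8 and 12, then photographed.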

Test [9] addresses T1, Peroxisome proliferator-activated receptor alpha (Mus musculus). The experiment in a line: Agonist activity at PPARalpha in C57BL/6N mouse primary hepatocytes assessed as SREBF1 mRNA expression at 50 uM measured after 18 hrs by qRT-PCR analysis. It is filed as cell-based. A digest of the protocol: as §2
For test [10], the target named is T2, Peroxisome proliferator-activated receptor alpha (Homo sapiens). The experiment in a line: Agonist activity at PPARalpha in human Huh7 cells assessed as SREBF1 mRNA expression at 50 uM measured after 18 hrs by qRT-PCR analysis. It is filed as cell-based. A digest of the protocol:
as §2

Test [11] has as its system SGBS. The test can be described thus: Upregulation of FABP4 gene expression in human preadipocyte derived from Simpson-Golabi-Behmel syndrome (SGBS) patient at 25 uM measured for 12 days by qRT-PCR analysis. The format is functional, cell-based. Summed up:
as §1

The subject of test [12] is SGBS. The test can be described thus: Upregulation of ACSL1 gene expression in human preadipocyte derived from Simpson-Golabi-Behmel syndrome (SGBS) patient at 25 uM measured for 12 days by qRT-PCR analysis. It is filed as functional, cell-based. A digest of the protocol: as §1
Test [13] addresses T2, Peroxisome proliferator-activated receptor alpha (Homo sapiens). The experiment in a line: Agonist activity at PPARalpha in human Huh7 cells assessed as SCD1 mRNA expression at 50 uM measured after 18 hrs by qRT-PCR analysis. It is filed as cell-based. A digest of the protocol:
as §2

Test [14] deals with SGBS. The test can be described thus: Upregulation of CD36 gene expression in human preadipocyte derived from Simpson-Golabi-Behmel syndrome (SGBS) patient at 25 uM measured for 12 days by qRT-PCR analysis. The format is functional, cell-based. A digest of the protocol: as §1
For test [15], the system named is SGBS. The test can be described thus: Upregulation of PPARgamma gene expression in human preadipocyte derived from Simpson-Golabi-Behmel syndrome (SGBS) patient at 25 uM measured for 12 days by qRT-PCR analysis. The format is functional, cell-based. Summed up:
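SGBS cells grown 4 days in biotin/D-pantothenate medium, then differentiated without FBS (apo-transferrin, insulin, T3, hydrocortisol, IBMX, dexamethasone) with 25 μM compound or 0.1 % DMSO added from day 0. After 4 days, switched to maintenance medium without IBMX/dexamethasone, renewed day 8. qPCR on days 0, 4, 8, 12, normalized to TBP (comparative threshold) and to day 0. Minimum three biological replicates in duplicate, mean ± SEM.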

Test [16] has as its target T2, Peroxisome proliferator-activated receptor alpha (Homo sapiens). The test can be described thus: Agonist activity at PPARalpha in human Huh7 cells assessed as activation of CPT1A mRNA expression at 50 uM measured after 18 hrs by qRT-PCR analysis. The format is cell-based. Summed up:
as §2

For test [17], the target named is T1, Peroxisome proliferator-activated receptor alpha (Mus musculus). The experiment in a line: Agonist activity at PPARalpha in C57BL/6N mouse primary hepatocytes assessed as activation of Cpt1a mRNA expression at 50 uM measured after 18 hrs by qRT-PCR analysis. It is filed as cell-based. A digest of the protocol: as §2

As to `CCCCC/C=C/C(=O)CCCCCCCC(=O)O`, the outcome (with SGBS [1]; with SGBS [2]; in the test with SGBS [3]; in test [5]; in the test with SGBS [6]; in the test on SGBS [8]) was Active. In addition, the outcome in the test on SGBS [11], in the test with SGBS [12], with SGBS [14] and in the test on SGBS [15] was Active. Moreover, the result in test [4], in [7], in [9], in [10] and in test [13] was inactive.

`Cc1cccc(Nc2cc(Cl)nc(SCC(=O)O)n2)c1C`: the result (with SGBS [1]; with SGBS [2]; in test [16]; in the test on SGBS [3]; in [4]; in test [17]) was Active. The result (with SGBS [6]; in the test with SGBS [8]; in test [9]; in the test with SGBS [11]; with SGBS [12]; in the test with SGBS [14]) was Active. For the same compound, in the test with SGBS [15], the result was Active. Further, the result in test [7], in [10] and in [13] was inactive.

For the origin of these results see ChEMBL document CHEMBL4393735, “Molecular modelling, synthesis, and biological evaluations of a 3,5-disubstituted isoxazole fatty acid analogue as a PPARα-selective agonist” (Bioorg Med Chem, 2019).
